From PubChem
SIAE inh: blocks human sialic acid acetylesterase. inhibition, % at 9.66 µM. actives 0.69% (n = 370,000). Q9HAT2. SIAE FP-Rh probe binding, fluorescence polarization;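 active means inhibition above a cutoff: mean of compounds within the control limits plus 3 SD of those, cut at about 17% in these data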;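 further: 0% = plate median of compound wells and 100% = probe without SIAE protein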
Target sequence (Q9HAT2 whole entry, looked up): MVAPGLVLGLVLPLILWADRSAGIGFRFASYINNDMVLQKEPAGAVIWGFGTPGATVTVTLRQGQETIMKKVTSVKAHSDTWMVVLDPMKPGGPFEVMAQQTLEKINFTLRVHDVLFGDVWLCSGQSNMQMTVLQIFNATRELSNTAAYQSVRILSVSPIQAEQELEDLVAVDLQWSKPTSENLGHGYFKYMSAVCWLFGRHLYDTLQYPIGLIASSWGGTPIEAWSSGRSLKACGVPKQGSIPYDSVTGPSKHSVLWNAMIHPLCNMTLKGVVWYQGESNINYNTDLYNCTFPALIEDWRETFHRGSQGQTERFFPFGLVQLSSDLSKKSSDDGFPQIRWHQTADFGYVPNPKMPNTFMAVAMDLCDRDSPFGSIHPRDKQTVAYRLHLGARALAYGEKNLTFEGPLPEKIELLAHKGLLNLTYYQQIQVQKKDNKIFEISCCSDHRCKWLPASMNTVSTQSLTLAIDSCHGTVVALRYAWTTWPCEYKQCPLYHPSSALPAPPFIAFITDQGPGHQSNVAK
HTRA1 inh: blocks human HTRA1 serine peptidase; recombinant HTRA1, FP-rhodamine activity-based probe, fluorescence polarization; actives 0.5% (n = 340,000); Q92743; inhibition, % at 5.96 µM; in the data active means inhibition above about 36%;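 further: 0% = enzyme with DMSO and 100% = wells lacking enzyme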
mABHD4 FP: inhibitors of mouse ABHD4; purified mABHD4, FP-Rh probe fluorescence polarization; inhibition, % at 8.92 µM; actives 0.54% (n = 370,000);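 active means inhibition exceeding the mean over every tested compound plus 3 SD, cut at about 30% in these data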;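 further: 0% = plate median of compound wells and 100% = S159A mutant with DMSO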
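Assay system: mouse ABHD4 enzyme, wild type / Also added: fluorescent activity-based probe FP-Rh / Doses: single nominal dose of 8.92 µM, 0.89% DMSO final / Timing: 45 min compound pre-incubation plus 60 min probe step, 25 °C / Signal: FP readout, ex 525 nm / em 598 nm / Control set: S159A mutant/DMSO as 100%, compound-well median as 0%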
RBBP9 inh: inhibitors of human serine hydrolase RBBP9 | inhibition, % at 7.94 µM | actives 0.2% (n = 220,000) | recombinant RBBP9, FP-Rh probe fluorescence polarization | O75884;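 active means inhibition above the campaign mean of all tested compounds plus 3 SD, cut at about 14% in these data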;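 further: plate controls were DMSO wells with RBBP9 for no effect and wells lacking RBBP9 protein for full effect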
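Measured by: FP readout at 525/598 nm; material: recombinant human RBBP9; also added: Serine-hydrolase probe FP-Rh, 375 nM pre-mixing; medium: Tris buffer pH 8.0, NaCl, Pluronic; replication: one well per compound; doses: one concentration, 7.94 µM nominal, 0.794% DMSO; timing: preincubation 30 min plus labeling 45 min at 25 °C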
HTRA1 conf: confirmation of human HTRA1 inhibitors | inhibition, % at 5.96 µM | shares compounds with HTRA1 inh | AID 540248 | recombinant HTRA1, FP-rhodamine activity-based probe, fluorescence polarization | actives 66% (n = 1,600);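 active means mean inhibition over three repeats above a set limit taken from the earlier primary screen, cut at about 37% in these data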;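 further: 0% = HTRA1 with DMSO and 100% = wells lacking HTRA1; inhibitors block probe binding so polarization drops and inhibition rises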
mABHD4 conf: confirmation of mouse ABHD4 inhibitors | shares compounds with mABHD4 FP | purified mABHD4, FP-Rh probe fluorescence polarization | inhibition, % at 8.92 µM | actives 55% (n = 1,800) | AID 720658;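 active means mean inhibition across replicates above the hit cutoff set in the primary screen, cut at about 30% in these data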;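 further: 0% = wild-type ABHD4 with DMSO and 100% = catalytically dead S159A mutant with DMSO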
SIAE confirm: confirmation of human SIAE inhibitors; SIAE FP-Rh activity-based probe, fluorescence polarization; inhibition, % at 9.66 µM; actives 13% (n = 2,300); AID 1117263; shares compounds with SIAE inh;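 active means mean inhibition of the replicates above the hit cutoff set in the primary screen, cut at about 17% in these data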;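 further: 0% = SIAE with DMSO and probe and 100% = probe without SIAE; inhibitors lower polarization as more probe stays unbound to SIAE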
* hit, by the source's call; . = no result shown. Sampled rows, rich in hits. Any-hit rate of the full collection: about 1.4%.

SMILES	SIAE inh	HTRA1 inh	mABHD4 FP	RBBP9 inh	HTRA1 conf	mABHD4 conf	SIAE confirm
Cc1ccccc1C(=O)Nc1cccc(C(=O)N/N=C/c2cc(Cl)cc([N+](=O)[O-])c2O)c1	28*	42*	37*	-5	50*	49*	2
O=C(O)/C=C\C(=O)Nc1ccc(N2CCN(c3ccc(F)cc3)CC2)cc1	33*	43*	44*	11	14	10	3
CCCCCCCCCCCCCCCCn1cc[n+](C)c1	-1	66*	44*	-7	81*	51*	.
COc1cc(Br)cc(C(=O)N2CCc3ccccc32)c1OC	-3	-7	2	.	.	.	.
CCN(CCCNc1cc2c(c(N)c1S(=O)(=O)O)C(=O)c1ccccc1C2=O)c1ccccc1	33*	86*	102*	.	83*	103*	23*
CN1C(c2ccccc2)CC2CN(c3ccccc3)C(=O)C21 (configuration not stated)	3	.	1	.	.	.	.
CC(C)c1cc2c(c(O)c1O)[C@@]13CCCC(C)(C)C1CC2OC3=O (some centres not stated)	20*	48*	31*	.	18	26	.
O=c1cc2c(=O)oc3cc(O)c(O)oc3c2c(O)c1O	12	47*	42*	-1	38*	34*	.
O=S1(=O)N[C@@H](Cc2ccccc2)COc2cc(N3CC[C@H](O)C3)ccc21	2	.	7	.	.	.	.
Cc1ccc(C)n1-c1ccc(N(C)C)cc1	9	38*	32*	-2	40*	7	.
Oc1cc(O)cc(/C=C/c2ccc(O)c(O)c2)c1	2	38*	32*	.	36*	27	.
Cc1ccc(C)c2c1c1ccccc1n2C	0	-1	-6	-10	.	.	.
Cc1cc(SCC(=O)c2ccc(O)c(O)c2)n2nc(C)c(-c3ccccc3)c2n1	5	56*	24	-6	65*	.	.
CC(=NOC(=O)c1ccc(Cl)cc1)c1nccs1	-4	.	-6	.	.	.	.
CN(C)C1CCN(Cc2cc(COCc3ccccc3)c3cccnc3c2O)C1 (configuration not stated)	.	54*	.	.	76*	.	.
Oc1ccc(Cl)cc1/C=C/c1ccc2cccc(O)c2n1	8	5	-10	-4	.	.	.
Cc1nnc(C)n1N=Cc1ccc(Cl)c([N+](=O)[O-])c1	7	.	7	.	.	.	.
COc1ccc(C(CNC(=O)c2[nH]c(C)c(C(C)=O)c2C)N2CCOCC2)cc1 (configuration not stated)	-3	6	8	.	.	.	.
OC(c1cccc(Cl)c1)c1ncc(-c2ccccc2Cl)[nH]1 (configuration not stated)	-8	.	-28	.	.	.	.
Cc1cc(C)c(Nc2cc(S(=O)(=O)O)c(N)c3c2C(=O)c2ccccc2C3=O)c(C)c1	35*	66*	77*	7	67*	110*	29*
CCC(=O)NC(c1ccc(OC)c(OC)c1)c1cc(Cl)c2cccnc2c1O (configuration not stated)	26*	52*	7	1	81*	.	11
Cc1ccc(C(=O)OC(C)C(=O)N(C)C2CCCCC2)cc1S(=O)(=O)N1CCCCC1 (configuration not stated)	2	-12	-1	.	.	.	.
CCC[C@H]1[C@@H](NC(=O)C#Cc2ccccc2)CC[C@@]23CCCN2C(=O)CCC[C@@H]13	-3	.	-1	.	.	.	.
COc1cccc(N(C)C(=O)[C@@H](C)[C@@H](O)c2ccc(C(C)=O)cc2)c1	-4	.	6	.	.	.	.
Cn1c(=O)c2[nH]c(CCCc3nc4ccccc4[nH]3)nc2n(C)c1=O	4	2	2	.	.	.	.
SMILES	SIAE inh	HTRA1 inh	mABHD4 FP	RBBP9 inh	HTRA1 conf	mABHD4 conf	SIAE confirm
Nc1cc(Cl)nc(N/N=C/c2ccc([N+](=O)[O-])cc2)n1	7	-5	4	2	.	.	.
COc1ccc2nc3cc(Cl)ccc3c(Nc3cc(C(C)C)c(O)cc3C)c2c1	29*	38*	40*	-5	29	51*	14
CCN1/C(=C/C=C/c2oc3ccc(-c4ccccc4)cc3[n+]2CC)Oc2ccc(-c3ccccc3)cc21	68*	114*	72*	10	108*	89*	12
CCC(C)NC(=O)Nc1ccc(Br)cc1 (configuration not stated)	-1	5	-2	-7	.	.	.
CC(=O)N1CCC2(CC1)C/C(=N\NC(=S)Nc1ccccc1F)c1cc(O)ccc1O2	11	6	7	3	.	.	.
Oc1ccc(NCc2ccccc2OCc2ccccc2)cc1	39*	49*	81*	3	25	27	5
CC(C)(C)c1ccc(C(=O)NNc2cc(N3CCOCC3)nc(N3CCOCC3)n2)cc1	-3	10	1	-3	.	.	.
CN(C)c1ccc(N=Nc2ccc(S(N)(=O)=O)cc2)cc1	-5	0	-11	.	.	.	.
Cn1c(=O)c2c(n(C)c1=O)n(C)c(=O)n2C	4	.	-2	.	.	.	.
C=CCn1c(C)cc(-c2csc(NC)n2)c1C	6	42*	17	-8	28	.	.
O=C(O)/C=C\C(=O)Nc1ccc(N2CCN(c3ccc(Cl)c(Cl)c3)CC2)cc1	27*	57*	39*	-4	5	22	3
Cc1ccc(O)c(N=CC2=C(O)c3ccccc3C2=O)c1	-1	44*	34*	-14	76*	46*	.
O=C(CCCN1C(=O)NC2(CCCC2)C1=O)NCc1ccccc1	2	-3	7	.	.	.	.
COc1ccc(OC)c(N)c1	28*	66*	41*	7	25	24	14
O=c1c(O)cccc2cc(O)c(O)c(O)c12	24*	58*	55*	1	60*	52*	18*
CN(C1=C(N2CCCCC2)C(=O)c2ccccc2C1=O)c1ccccc1	20*	66*	38*	7	75*	69*	14
Oc1ccc2ccccc2c1/C=C/c1ccc2c(Br)cc(Br)c(O)c2n1	23*	66*	34*	.	69*	21	16
C=CCN(C)CC#Cc1ccc(OC)cc1	1	.	0	.	.	.	.
COc1ccc(-n2nnnc2SCC(=O)c2ccc(O)c(O)c2)cc1	4	46*	24	-1	61*	.	.
